Source: PubChem
E coli WT exp: growth inhibitors of wild-type E. coli, primary screen, strain BW25113, expanded library, OD600. AID 710, 2007. OD600 absorbance. growth inhibition, % at 100 µM. 98,000 tested, 0.15% active;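 active means growth inhibition above about 50% at one test dose, limit read from the data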;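 further: growth measured after 20 h incubation at 37 °C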
BAP1 block: inhibitors of BAP1 deubiquitinase, primary screen, biochemical, Ub-AMC fluorescence, kinetic | AID 436, 2006 | recombinant BAP1, Ub-AMC hydrolysis fluorescence kinetic; hits give low values | calls only at 20 µM | 72,000 tested, 0.48% active;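 active means activity remaining at or below 50% of control, provided the compound also passes the data quality filters; inactive means the rest, including low values that fail the filters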;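 further: 100% = DMSO wells rate and 0% = substrate alone blank rate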
M1 antagonist: antagonists of rat M1 muscarinic receptor; 64,000 tested, 3.4% active; AID 628, 2007; Muscarinic acetylcholine receptor M1 (Rattus norvegicus), P08482; B-score at 10 µM; CHO-M1 cells, Fluo-4 calcium, ACh EC80 antagonist mode; hits give low values;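 active means calcium fluorescence response, raw or row-and-column corrected B-score, differing from the plate sample mean either way at a set confidence level, mostly lower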
M1 ag: M1 muscarinic receptor agonists, primary screen, CHO-M1 cells, Fluo-4 calcium, agonist mode; Muscarinic acetylcholine receptor M1; Fluo-4 calcium fluorescence; hits give high values; B-score at 10 µM; 64,000 tested, 3% active; AID 626, 2007;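 active means fluorescence rise, raw or as B-score row- and column-corrected plate score, outside the 99.7% band of its plate's samples, either direction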
Hsp90 block: tumor Hsp90 inhibitors, primary screen, cell lysate, fluorescence polarization, NCI-N417 lysate. inhibition, % at 30 µM. Heat shock protein HSP 90-alpha (Homo sapiens), P07900. Cy3B-geldanamycin FP displacement. 64,000 tested, 0.35% active;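 active means inhibition above 50%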;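 further: 0% = tracer plus lysate wells and 100% = tracer alone without lysate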
Ecoli tolC: growth inhibitors of E. coli tolC mutant, primary screen, strain BW25113 ΔtolC::kan, 384-well | AID 573, 2007 | growth inhibition, % at 10 µM (by protocol) | OD615 | 65,000 tested, 2.2% active;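 active means growth inhibition at or above a cutoff equal to the mean over every tested compound plus 3 SD, cut at about 60% in these data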;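 further: growth measured after 20 h incubation at 37 °C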
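signal = optical density read at 615 nm | test system = E. coli ΔtolC::kan strain BW25113 | timing = 20 h compound exposure of bacteria at 37 °C | buffer or medium = LB medium plus 50 µg/mL kanamycin | compound dosing = 10 µM final, single dose | evaluation = % inhibition of E. coli growth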
M1 agonist conf: rat M1 muscarinic receptor agonists, confirmation, CHO-M1 cells, Fluo-4 calcium, duplicate retest; fluorescence change (max-min) at 10 µM; AID 1488, 2009; 1,700 tested, 19% active; Fluo-4 calcium fluorescence, agonist mode; actives lie on both sides; shares compounds with M1 ag;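 active means fluorescence change differs from the solvent-only DMSO control mean at a set confidence level in both duplicate runs; inconclusive means differs from solvent-only control mean in just one of two runs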;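 further: an EC20 dose of acetylcholine follows compound addition during the same imaging run; raw fluorescence intensity difference in instrument units with no normalization to controls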
M4 ag counter: agonist activity at rat M4 receptor, confirmation, counter-screen for M1 allosteric modulator project, cell-based, agonist mode | fluorescence change (max-min) at 10 µM | 1,700 tested, 9% active | AID 1741, 2009 | shares compounds with M1 ag | CHO M4/Gqi5 cells, Fluo-4 calcium fluorescence; actives lie on both sides;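 active means fluorescence change differing from the plate's solvent-only control wells at 99.7% confidence in both duplicates, whether higher or lower; inconclusive means differs from solvent controls in only one of two duplicates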
Target sequence (P08485 whole entry, looked up): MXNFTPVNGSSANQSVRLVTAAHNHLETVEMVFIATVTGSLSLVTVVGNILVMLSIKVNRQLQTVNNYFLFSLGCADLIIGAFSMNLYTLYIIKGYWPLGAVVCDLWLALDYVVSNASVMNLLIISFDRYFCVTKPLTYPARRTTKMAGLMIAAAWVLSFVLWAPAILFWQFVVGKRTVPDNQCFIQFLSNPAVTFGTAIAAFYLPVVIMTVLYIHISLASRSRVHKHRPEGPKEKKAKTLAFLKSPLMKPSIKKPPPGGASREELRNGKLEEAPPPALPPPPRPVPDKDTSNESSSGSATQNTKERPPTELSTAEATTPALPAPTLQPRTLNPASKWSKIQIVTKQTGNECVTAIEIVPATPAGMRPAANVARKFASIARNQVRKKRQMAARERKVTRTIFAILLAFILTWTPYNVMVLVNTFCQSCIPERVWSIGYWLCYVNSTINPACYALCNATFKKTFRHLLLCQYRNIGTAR
The depositor's hits bear a star; i = inactive; ? = inconclusive; nt = no result shown. In the library only some 5.1% were active in any assay of this set; here they are far more common.

SMILES	E coli WT exp	BAP1 block	M1 antagonist	M1 ag	Hsp90 block	Ecoli tolC	M1 agonist conf	M4 ag counter
COc1ccc(OC)c(Nc2cc(C(=O)NCCCN3CCOCC3)c3ccccc3n2)c1	5.0	i	-0.759	7.46*	2.6	-5.9	-26.4*	-78.6*
COc1ccc(C2C3C(=O)N(c4ccccc4Cl)C(=O)C3ON2c2ccccc2)cc1 (stereo not given)	nt	i	nt	nt	nt	nt	nt	nt
O=C(O)c1ccccc1NCN1C(=O)C2CC=C(Cl)CC2C1=O (stereo not given)	1.0	i	-0.338	-2.19*	0.2	-22.4	-25.6*	?
O=C(Nc1c2c(nn1-c1ccc(Cl)cc1)CSC2)c1ccc([N+](=O)[O-])cc1	nt	i	nt	nt	nt	nt	nt	nt
O=C1c2ccccc2C(=O)c2c(NC(=O)c3cc(-c4ccccc4)nc4ccccc34)cccc21	nt	i	nt	nt	nt	nt	nt	nt
O=C(NCc1ccccc1)N(Cc1nc2ccccc2c(=O)[nH]1)C1CCCC1	-1.0	nt	-0.296	4.23*	0.7	1.5	-11.9	-16.8
COc1ccc(C2C(C(=O)c3cccs3)=C(O)C(=O)N2c2nnc(C)s2)cc1OC (stereo not given)	2.0	i	-1.48	67.5*	-1.5	-13.0	96.1*	42.4
C[N+](C)(C)C/C=C1/COCO1	1.0	i	-13.4*	48.8*	-0.9	-6.7	437*	178*
c1csc(Cn2c(-c3cccs3)nc3ccccc32)c1	-10.0	i	0.0983	0.0125	-4.5	7.2	nt	nt
O=C(c1cnn2c(C(F)(F)F)cc(-c3ccc(Br)cc3)nc12)N1CCCCCC1	nt	i	nt	nt	nt	nt	nt	nt
COc1ccc(OC)c(S(=O)(=O)N2CCC(C(=O)Nc3ccc(C)c(C)c3)CC2)c1	-11.0	i	-0.966	14.9*	1.2	33.6	-7.97	?
O=C(Nc1ccccc1C(=O)NCc1ccco1)c1ccco1	4.0	i	-0.0857	0.427	-6.9	8.6	nt	nt
CN(C)c1ccc2c(c1)OC(N)=C(C#N)C2c1cccc(F)c1 (stereo not given)	6.0	i	-3.44*	20.3*	-8.3	20.1	163*	120*
O=C1C2C3CCCC3=C3CCCC3C2C(=O)N1c1cccc(Cl)c1 (stereo not given)	4.0	i	0.182	-0.534	-2.6	9.3	nt	nt
Cc1cc(C)c2c(=O)n(CC(=O)N3CCC(N4CCCCC4)CC3)sc2n1	9.0	i	-2.42	-1.21	1.5	-10.9	nt	nt
Cc1nc2ncnn2c(C)c1CCC(=O)NCCc1ccccc1	-2.0	nt	nt	nt	nt	nt	nt	nt
CCOC(=O)C1C(=O)CC(C)(O)C(C(=O)OCC)C1/C=C/c1ccccc1 (stereo not given)	-9.0	i	-0.696	2.86*	0.4	2.0	-0.938	-2.79
Cc1ccc(Nc2cc(C)c3ccccc3n2)cc1Cl	nt	i	nt	nt	nt	nt	nt	nt
O=c1c(C=NCCCn2ccnc2)c(-c2ccccc2)[nH]n1-c1nc2ccccc2s1	-13.0	i	-1.12	5.24*	-16.2	3.6	-4.57	-18.3
NC(=O)c1c(NC(=O)CSc2nnc(Cc3ccccc3)n2Cc2ccco2)sc2c1CCC2	-3.0	i	-1.82	7.28*	0.2	33.9	-14	-21.7
CCOC(=O)N1CCN(c2cc(NCCC(=O)O)c3c4c(onc24)-c2ccccc2C3=O)CC1	-59.0	i	0.7	14.3*	28.7	13.8	-7.36	-20.8
CCOC(=O)Cc1csc(NC(=O)CSc2ncnc3c2cnn3-c2ccccc2Cl)n1	-12.0	i	-1.17	10.7*	2.9	50.7	2.92	8.34
CCOC(=O)c1c(NC(=O)CSc2nnc(CNC(=O)c3ccco3)n2C)sc2c1CCC2	-4.0	i	-1.24	-0.138	-0.8	11.8	nt	nt
